Test results from ChEMBL document CHEMBL1139401, “5-(4-Chlorophenyl)-5,6-dihydro-1,3-oxazepin-7(4H)-one derivatives as lipophilic cyclic analogues of baclofen: design, synthesis, and neuropharmacological evaluation” (2008).

Columns and labels:
Assay type in all cases: functional
Details in all cases: route intraperitoneal
Mus musculus [1] = experiment: Analgesic activity in albino mouse assessed as retention latency at 3 mg/kg, ip after 45 mins by hot plate test
Outline: (§1)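 Male albino mice (20–25 g), five per group, given drug in DMSO ip; vehicle controls got DMSO alone. Mice were placed in a glass cylinder on a 54 °C metal plate. Latency to hind-paw lick or jump was recorded, with a 30 s cut-off. Testing was 30, 45, 60 and 90 min post-injection. Values are mean ± SEM.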

Mus musculus [2] = experiment: Neuropharmacological effect in albino mouse assessed as duration of loss of righting reflex at 3 mg/kg, ip
Outline: (§2)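 Male albino mice (20–25 g), five per group, injected ip (drug in DMSO). Loss of righting reflex was inability to right within 30 s, after which mice were laid supine in a 90° trough. Return was righting twice within 1 min. Onset was recorded, and duration was the time from loss to return. Values are mean ± SEM.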

Mus musculus [3] = experiment: Neuropharmacological effect in albino mouse assessed as spontaneous locomotor activity at 3 mg/kg, ip after 60 mins
Outline: (§3)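 Male albino mice (20–25 g), five per group, got ip drug in DMSO or DMSO vehicle and went back to their home cages. After 30, 45, 60 or 90 min each was placed alone in a Plexiglas box and spontaneous locomotor activity was recorded. Tests were run in the morning. Values are mean ± SEM.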

Mus musculus [4] = experiment: Neuropharmacological effect in albino mouse assessed as endurance time at 3 mg/kg, ip after 60 mins by rotarod test
Outline: (§4)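 For the rotarod, the cylinder was 6 cm diameter, 30 cm high and turned at 12 rpm. Male albino mice were trained the day before to stay on for 300 s, and those not reaching this were excluded. Endurance time (max 300 s) was measured 30, 45, 60 and 90 min after ip drug in DMSO or vehicle. Five mice per group; mean ± SEM.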

Mus musculus [5] = experiment: Muscle relaxant activity in albino mouse at 3 mg/kg, ip after 90 mins by traction test; set-up: scale not given: the % may be the effect or the level left
Outline: (§5)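 Traction test in male albino mice (20–25 g), five per group, given drug ip in DMSO. Success required touching the wire with at least one hind paw within 5 s; otherwise scored as failure. Mice were tested 30, 45, 60 and 90 min after dosing, immediately before the rotarod. Results are % successful, mean ± SEM.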

Mus musculus [6] = experiment: Neuropharmacological effect in albino mouse assessed as onset of loss of righting reflex at 3 mg/kg, ip; outline: as §2
Mus musculus [7] = experiment: Decrease in cognitive impairment in albino mouse assessed as retention latency at 3 mg/kg, ip after 90 mins by passive avoidance reflex test
Outline: (§6)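 Passive avoidance in male albino mice (20–25 g), five per group, housed singly from the day before training. Drug in DMSO was given ip 30, 45, 60 or 90 min before the training trial. Mice were put in the light side of a two-compartment apparatus and the door to the dark side was opened. The retention test next day used the shock generator off. Latency reported as mean ± SEM.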

Mus musculus [8] = experiment: Decrease in cognitive impairment in albino mouse assessed as retention latency at 3 mg/kg, ip after 60 mins by passive avoidance reflex test; outline: as §6
Mus musculus [9] = experiment: Analgesic activity in albino mouse assessed as retention latency at 3 mg/kg, ip after 60 mins by hot plate test; outline: as §1
Mus musculus [10] = experiment: Decrease in cognitive impairment in albino mouse assessed as retention latency at 3 mg/kg, ip after 45 mins by passive avoidance reflex test; outline: as §6
Mus musculus [11] = experiment: Neuropharmacological effect in albino mouse assessed as endurance time at 3 mg/kg, ip after 30 mins by rotarod test; outline: as §4
Mus musculus [12] = experiment: Decrease in cognitive impairment in albino mouse assessed as retention latency at 3 mg/kg, ip after 30 mins by passive avoidance reflex test; outline: as §6
Mus musculus [13] = experiment: Neuropharmacological effect in albino mouse assessed as spontaneous locomotor activity at 3 mg/kg, ip after 90 mins; outline: as §3
Mus musculus [14] = experiment: Muscle relaxant activity in albino mouse at 3 mg/kg, ip after 60 mins by traction test; set-up: scale not given: the % may be the effect or the level left; outline: as §5
Mus musculus [15] = experiment: Muscle relaxant activity in albino mouse at 3 mg/kg, ip after 45 mins by traction test; set-up: scale not given: the % may be the effect or the level left; outline: as §5
Mus musculus [16] = experiment: Muscle relaxant activity in albino mouse at 3 mg/kg, ip after 30 mins by traction test; set-up: scale not given: the % may be the effect or the level left; outline: as §5
Mus musculus [17] = experiment: Analgesic activity in albino mouse assessed as retention latency at 3 mg/kg, ip after 90 mins by hot plate test; outline: as §1
Mus musculus [18] = experiment: Analgesic activity in albino mouse assessed as retention latency at 3 mg/kg, ip after 30 mins by hot plate test; outline: as §1
Mus musculus [19] = experiment: Neuropharmacological effect in albino mouse assessed as endurance time at 3 mg/kg, ip after 90 mins by rotarod test; outline: as §4
Mus musculus [20] = experiment: Neuropharmacological effect in albino mouse assessed as endurance time at 3 mg/kg, ip after 45 mins by rotarod test; outline: as §4
Mus musculus [21] = experiment: Neuropharmacological effect in albino mouse assessed as spontaneous locomotor activity at 3 mg/kg, ip after 30 mins; outline: as §3
Mus musculus [22] = experiment: Neuropharmacological effect in albino mouse assessed as spontaneous locomotor activity at 3 mg/kg, ip after 45 mins; outline: as §3

Compound	Activity (Mus musculus [1]) [s]	Activity (Mus musculus [3]) [m]	Activity (Mus musculus [4]) [s]	Activity (Mus musculus [5]) [%]	Activity (Mus musculus [7]) [s]	Activity (Mus musculus [8]) [s]	Activity (Mus musculus [9]) [s]	Activity (Mus musculus [10]) [s]	Activity (Mus musculus [11]) [s]	Activity (Mus musculus [12]) [s]	Activity (Mus musculus [13]) [m]	Activity (Mus musculus [14]) [%]	Activity (Mus musculus [15]) [%]	Activity (Mus musculus [16]) [%]	Activity (Mus musculus [17]) [s]	Activity (Mus musculus [18]) [s]	Activity (Mus musculus [19]) [s]	Activity (Mus musculus [20]) [s]	Activity (Mus musculus [21]) [m]	Activity (Mus musculus [22]) [m]	also measured
CCCCCCCC/C=C/CCCCCCCC1=NCC(c2ccc(Cl)cc2)CC(=O)O1 (configuration not stated)	15.77	10.61	155	31	68.44	75.44	23.61	110.36	198	146.23	9.25	33	35	35	28.43	9.34	128	175	11.45	9.33	Activity (Mus musculus [2]): 93.37 min; Activity (Mus musculus [6]): 38.65 min
CCCCCCCCCCCC1=NCC(c2ccc(Cl)cc2)CC(=O)O1 (configuration not stated)	13.21	14.11	178	40	72.45	88.14	18.56	114.73	232	152.34	15.66	40	43	45	24.43	7.82	145	188	20.12	16.21	Activity (Mus musculus [2]): 60.25 min; Activity (Mus musculus [6]): 38.23 min
CCCCCCCCC1=NCC(c2ccc(Cl)cc2)CC(=O)O1 (configuration not stated)	8.22	42.79	300	100	164.56	160.43	9.23	163.23	300	163.33	40.13	100	100	100	9.33	8.12	300	300	45.24	43.46	–
CCCCCCCCCCCCCC1=NCC(c2ccc(Cl)cc2)CC(=O)O1 (configuration not stated)	15.32	14.76	169	35	67.56	82.36	18.45	109.34	219	147.24	13.11	35	40	40	26.13	8.33	133	174	15.24	13.73	Activity (Mus musculus [2]): 75.93 min; Activity (Mus musculus [6]): 32.16 min
NCC(CC(=O)O)c1ccc(Cl)cc1 (configuration not stated) [BACLOFEN]	15.35	30.76	234	53	128.56	121.44	14.36	121.46	214	125.34	35.64	53	52	50	14.22	13.42	254	225	30.21	28.48	Activity (Mus musculus [2]): 35.23 min; Activity (Mus musculus [6]): 20.24 min
CCCCCCCCCCC1=NCC(c2ccc(Cl)cc2)CC(=O)O1 (configuration not stated)	8.22	42.79	300	100	164.56	160.43	9.23	163.23	300	163.53	40.13	100	100	100	9.33	8.12	300	300	45.24	43.46	–
O=C1CC(c2ccc(Cl)cc2)CN=C(Cc2ccccc2)O1 (configuration not stated)	15.38	0	0	22	65.34	70.34	25.63	106.56	234	125.64	0	25	25	27	28.73	9.53	0	185	0	0	Activity (Mus musculus [2]): 112.36 min; Activity (Mus musculus [6]): 42.12 min
C=CCCCCCCCCC1=NCC(c2ccc(Cl)cc2)CC(=O)O1 (configuration not stated)	14.34	19.43	185	53	95.45	95.35	19.73	118.32	222	148.82	18.56	50	50	55	21.42	8.32	155	198	25.36	20.56	Activity (Mus musculus [2]): 55.33 min; Activity (Mus musculus [6]): 36.63 min
CCCCCCCC1=NCC(c2ccc(Cl)cc2)CC(=O)O1 (configuration not stated)	8.22	42.79	300	100	164.56	160.43	9.23	163.23	300	163.23	40.13	100	100	100	9.33	8.12	300	300	45.24	43.46	–
CC1=NCC(c2ccc(Cl)cc2)CC(=O)O1 (configuration not stated)	8.22	42.79	300	100	164.56	160.43	9.22	163.23	300	163.23	40.13	100	100	100	9.33	8.12	300	300	45.24	43.46	–
